Experimental data: ChEMBL document CHEMBL1128557, “Synthesis, antitumor activity, and chemical properties of silaplatin and related platinum (II) and platinum (IV) complexes derived from beta-silyl amines” (J Med Chem, 1995)
Where “and” joins values, the source holds several entries; their conditions need not be identical. Identical values can stand only once.

Tests used:
Tumor Cell line [1] = assay: Evaluated in vitro for the log10 molecular concentration that caused […] tumor growth of 60 human tumor cell lines.; assay type: functional, cell-based
Outline: (§1)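 Cells preincubated 24 h, then exposed to the agent at five 10-fold dilutions (0.01–100 μM for the platinum complexes) for 48 h. Cells fixed in situ and stained; solubilized stain read spectrophotometrically. Panel of leukemia, non-small-cell lung, ovarian and renal lines. Log GI50 or TGI taken per cell line in one experiment, then averaged across lines.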

Tumor Cell line [2] = assay: Evaluated in vitro for the log10 molecular concentration that caused 50 % inhibition of tumor growth of 60 human tumor cell lines; assay type: functional, cell-based; outline: as §1
Tumor Cell line [3] = assay: The compound was evaluated in vitro for the log10 molecular concentration that caused 50 % of 60 human tumor cell line kills; assay type: ADME, cell-based
Outline: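 Human tumor cell lines (leukemia, non-small-cell lung, ovarian, renal) were preincubated 24 h. Platinum complexes were then added as five 10-fold dilutions, 0.01–100 μM, for 48 h, followed by in situ fixation and staining, with solubilized stain read spectrophotometrically. Log LC50 (50% cell kill) was averaged across cell lines within one experiment.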

Mus musculus [4] = assay: The compound was evaluated for the median survival time (MST) in mice infected with cisplatin sensitive L1210 Leukemia (dose 20 mg/kg, ip), day 9; assay type: functional, organism-based; design: dose 20 mg/kg
Outline: (§2)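 CD2F1 mice implanted ip on day 0 with 10^5 L1210/0 (parent) leukemia cells, in groups of 6 or 10 (20 or 30 controls). Complexes given ip in saline plus Tween 80 on days 1, 5 and 9. BWC is the group mean weight change, day 5 minus day 1. MST is median survival and %ILS is calculated from MST, both from dying mice only, excluding day 30 survivors.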

Mus musculus [5] = assay: The compound was evaluated for the median survival time (MST) in mice infected with cisplatin sensitive L1210 Leukemia (dose 15 mg/kg, ip), day 1; assay type: functional, organism-based; design: dose 15 mg/kg; outline: as §2
Mus musculus [6] = species: Mus musculus; assay: The compound was evaluated for the percentage increase in life span (ILS) based on dying mice only (excludes day 40 survivors) for following doses against L1210 Leukemia cell line, day5; assay type: functional, organism-based
Mus musculus [7] = assay: The compound was evaluated for the median survival time (MST) in mice infected with cisplatin sensitive L1210 Leukemia (dose 80 mg/kg, ip), day 5; assay type: functional, organism-based; design: dose 80 mg/kg; outline: as §2
Mus musculus [8] = assay: The compound was evaluated for the mean body weight change (BWC) in mice infected with cisplatin resistant L1210 Leukemia (dose 30 mg/kg, ip),day 1; assay type: functional, organism-based; design: dose 30 mg/kg
Outline: (§3)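 CD2F1 mice, 6 or 10 per dose group (20 or 30 controls), were implanted ip on day 0 with 10⁵ L1210/0 (parent) or L1210/cisplatin (resistant) leukemia cells. Complexes were given ip in saline plus Tween 80 on days 1, 5 and 9. Read-out was mean body weight change per group, day 5 minus day 1. Sensitive and resistant arms ran simultaneously from the same preparations.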

Mus musculus [9] = assay: The compound was evaluated for the median survival time (MST) in mice infected with cisplatin resistant L1210 Leukemia (dose 15 mg/kg, ip), day 1; assay type: functional, organism-based; design: dose 15 mg/kg
Outline: (§4)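 On day 0, 10⁵ parent or cisplatin-resistant L1210 cells were implanted ip into CD2F1 mice, 6 or 10 per dose group (20 or 30 controls). Dosing was ip on days 1, 5 and 9 in saline plus Tween 80. Median survival time was taken from dying mice only, excluding day-30 survivors. Both sublines were tested concurrently.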

Mus musculus [10] = assay: The compound was evaluated for the mean body weight change (BWC) in mice infected with cisplatin sensitive L1210 Leukemia (dose 80 mg/kg, ip),day 5; assay type: functional, organism-based; design: dose 80 mg/kg; outline: as §2
Mus musculus [11] = assay: The compound was evaluated for the median survival time (MST) in mice infected with cisplatin sensitive L1210 Leukemia (dose 30 mg/kg, ip), day 1; assay type: functional, organism-based; design: dose 30 mg/kg; outline: as §2
Mus musculus [12] = assay: The compound was evaluated for the median survival time (MST) in mice infected with cisplatin sensitive L1210 Leukemia (dose 20 mg/kg, ip), day 5; assay type: functional, organism-based; design: dose 20 mg/kg; outline: as §2
Mus musculus [13] = assay: The compound was evaluated for the median survival time (MST) in mice infected with cisplatin sensitive L1210 Leukemia (dose 10 mg/kg, ip), day 9; assay type: functional, organism-based; design: dose 10 mg/kg; outline: as §2
Mus musculus [14] = assay: The compound was evaluated for the mean body weight change (BWC) in mice infected with cisplatin sensitive L1210 Leukemia (dose 40 mg/kg, ip),day 1; assay type: functional, organism-based; design: dose 40 mg/kg; outline: as §2
Mus musculus [15] = assay: The compound was evaluated for the mean body weight change (BWC) in mice infected with cisplatin sensitive L1210 Leukemia (dose 20 mg/kg, ip),day 1; assay type: functional, organism-based; design: dose 20 mg/kg; outline: as §3
Mus musculus [16] = assay: The compound was evaluated for the mean body weight change (BWC) in mice infected with cisplatin resistant L1210 Leukemia (dose 15 mg/kg, ip),day 1; assay type: functional, organism-based; design: dose 15 mg/kg; outline: as §3
Mus musculus [17] = species: Mus musculus; assay: The compound was evaluated for the percentage increase in life span (ILS) based on dying mice only (excludes day survivors) for following doses against L1210 Leukemia cell line, day1; assay type: functional, organism-based; outline: as §2
Mus musculus [18] = assay: The compound was evaluated for the median survival time (MST) in mice infected with cisplatin sensitive L1210 Leukemia (dose 5 mg/kg, ip), day 1; assay type: functional, organism-based; design: dose 5 mg/kg; outline: as §2
Mus musculus [19] = assay: The compound was evaluated for the mean body weight change (BWC) in mice infected with cisplatin sensitive L1210 Leukemia (dose 15 mg/kg, ip),day 1; assay type: functional, organism-based; design: dose 15 mg/kg; outline: as §2
Mus musculus [20] = assay: The compound was evaluated for the median survival time (MST) in mice infected with cisplatin sensitive L1210 Leukemia (dose 40 mg/kg, ip), day 5; assay type: functional, organism-based; design: dose 40 mg/kg; outline: as §2
Mus musculus [21] = species: Mus musculus; assay: The compound was evaluated for the percentage increase in life span (ILS) based on dying mice only (excludes day 20 survivors) for following doses against L1210 Leukemia cell line, day5; assay type: functional, organism-based
Mus musculus [22] = assay: The compound was evaluated for the mean body weight change (BWC) in mice infected with cisplatin sensitive L1210 Leukemia (dose 5 mg/kg, ip),day 1; assay type: functional, organism-based; design: dose 5 mg/kg; outline: as §2
Mus musculus [23] = assay: The compound was evaluated for the median survival time (MST) in mice infected with cisplatin sensitive L1210 Leukemia (dose 80 mg/kg, ip), day 9; assay type: functional, organism-based; design: dose 80 mg/kg; outline: as §2
Mus musculus [24] = species: Mus musculus; assay: The compound was evaluated for the percentage increase in life span (ILS) based on dying mice only (excludes day 10 survivors) for following doses against L1210 Leukemia cell line, day5; assay type: functional, organism-based
Mus musculus [25] = assay: The compound was evaluated for the mean body weight change (BWC) in mice infected with cisplatin sensitive L1210 Leukemia (dose 20 mg/kg, ip),day 9; assay type: functional, organism-based; design: dose 20 mg/kg; outline: as §2
Mus musculus [26] = species: Mus musculus; assay: The compound was evaluated for the percentage increase in life span (ILS) based on dying mice only (excludes day 20 survivors) for following doses against L1210 Leukemia cell line, day1; assay type: functional, organism-based
Mus musculus [27] = assay: The compound was evaluated for the mean body weight change (BWC) in mice infected with cisplatin sensitive L1210 Leukemia (dose 80 mg/kg, ip),day 9; assay type: functional, organism-based; design: dose 80 mg/kg; outline: as §2
Mus musculus [28] = assay: The compound was evaluated for the median survival time (MST) in mice infected with cisplatin sensitive L1210 Leukemia (dose 20 mg/kg, ip), day 1; assay type: functional, organism-based; design: dose 20 mg/kg; outline: as §2
Mus musculus [29] = species: Mus musculus; assay: The compound was evaluated for the percentage increase in life span (ILS) based on dying mice only (excludes day 15 survivors) for following doses against L1210 Leukemia cell line, day1; assay type: functional, organism-based
Mus musculus [30] = assay: The compound was evaluated for the median survival time (MST) in mice infected with cisplatin sensitive L1210 Leukemia (dose 10 mg/kg, ip), day 1; assay type: functional, organism-based; design: dose 10 mg/kg; outline: as §2
Mus musculus [31] = assay: The compound was evaluated for the median survival time (MST) in mice infected with cisplatin sensitive L1210 Leukemia (dose 10 mg/kg, ip), day 5; assay type: functional, organism-based; design: dose 10 mg/kg; outline: as §2
Mus musculus [32] = assay: The compound was evaluated for the median survival time (MST) in mice infected with cisplatin sensitive L1210 Leukemia (dose 40 mg/kg, ip), day 9; assay type: functional, organism-based; design: dose 40 mg/kg; outline: as §2
Mus musculus [33] = assay: The compound was evaluated for the mean body weight change (BWC) in mice infected with cisplatin resistant L1210 Leukemia (dose 20 mg/kg, ip),day 1; assay type: functional, organism-based; design: dose 20 mg/kg; outline: as §3
Mus musculus [34] = species: Mus musculus; assay: The compound was evaluated for the percentage increase in life span (ILS) based on dying mice only (excludes day 40 survivors) for following doses against L1210 Leukemia cell line, day9; assay type: functional, organism-based
Mus musculus [35] = assay: The compound was evaluated for the median survival time (MST) in mice infected with cisplatin resistant L1210 Leukemia (dose 20 mg/kg, ip), day 1; assay type: functional, organism-based; design: dose 20 mg/kg; outline: as §4
Mus musculus [36] = assay: The compound was evaluated for the median survival time (MST) in mice infected with cisplatin resistant L1210 Leukemia (dose 5 mg/kg, ip), day 1; assay type: functional, organism-based; design: dose 5 mg/kg; outline: as §4
Mus musculus [37] = assay: The compound was evaluated for the median survival time (MST) in mice infected with cisplatin resistant L1210 Leukemia (dose 30 mg/kg, ip), day 1; assay type: functional, organism-based; design: dose 30 mg/kg; outline: as §4
Mus musculus [38] = assay: The compound was evaluated for the mean body weight change (BWC) in mice infected with cisplatin sensitive L1210 Leukemia (dose 20 mg/kg, ip),day 5; assay type: functional, organism-based; design: dose 20 mg/kg; outline: as §2
Mus musculus [39] = assay: The compound was evaluated for the mean body weight change (BWC) in mice infected with cisplatin sensitive L1210 Leukemia (dose 30 mg/kg, ip),day 1; assay type: functional, organism-based; design: dose 30 mg/kg; outline: as §2
Mus musculus [40] = assay: The compound was evaluated for the mean body weight change (BWC) in mice infected with cisplatin sensitive L1210 Leukemia (dose 10 mg/kg, ip),day 5; assay type: functional, organism-based; design: dose 10 mg/kg; outline: as §2
Mus musculus [41] = assay: The compound was evaluated for the mean body weight change (BWC) in mice infected with cisplatin resistant L1210 Leukemia (dose 5 mg/kg, ip),day 1; assay type: functional, organism-based; design: dose 5 mg/kg; outline: as §3
Mus musculus [42] = assay: The compound was evaluated for the mean body weight change (BWC) in mice infected with cisplatin sensitive L1210 Leukemia (dose 40 mg/kg, ip),day 5; assay type: functional, organism-based; design: dose 40 mg/kg; outline: as §2
Mus musculus [43] = assay: The compound was evaluated for the mean body weight change (BWC) in mice infected with cisplatin sensitive L1210 Leukemia (dose 10 mg/kg, ip),day 9; assay type: functional, organism-based; design: dose 10 mg/kg; outline: as §2

Substance: [Bis(aminomethyl)diethylsilane]tetrachloroplatinum(IV)
- TGI (Tumor Cell line [1]): 46.8 µM
- GI50 (Tumor Cell line [2]): 3.02 µM

Substance: [Bis(aminomethyl)dimethylsilane]dichloroplatinum (II) [listing 1 of 2 here]
- Log LC50 (Tumor Cell line [3]): > -4.01

Substance: [Bis(aminomethyl)dimethylsilane]dichloroplatinum (II) [listing 2 of 2 here]
- MST (Mus musculus [4]): 22.5 days
- MST (Mus musculus [5]): 16.3 days
- ILS (Mus musculus [6]): 248%
- MST (Mus musculus [7]): 11.8 days
- BWC (Mus musculus [8]): -2.5 g
- MST (Mus musculus [9]): 18.3 days
- BWC (Mus musculus [10]): -3.5 g
- MST (Mus musculus [11]): 21.5 days
- MST (Mus musculus [12]): 20.5 days
- MST (Mus musculus [13]): 15.5 days
- BWC (Mus musculus [14]): -2.9 g
- BWC (Mus musculus [15]): -1 g
- BWC (Mus musculus [16]): -0.4 g
- ILS (Mus musculus [17]): 152%
- TGI (Tumor Cell line [1]): 83.2 µM
- MST (Mus musculus [18]): 21.5 days
- GI50 (Tumor Cell line [2]): 20.4 µM
- BWC (Mus musculus [19]): -1.7 g
- MST (Mus musculus [20]): 30 days
- ILS (Mus musculus [21]): 138%
- BWC (Mus musculus [22]): -0.4 g
- MST (Mus musculus [23]): 6.3 days
- ILS (Mus musculus [24]): 109%
- BWC (Mus musculus [25]): -0.2 g
- ILS (Mus musculus [26]): 88%
- BWC (Mus musculus [27]): -4.3 g
- MST (Mus musculus [28]): 16.8 days
- ILS (Mus musculus [29]): 83%
- MST (Mus musculus [30]): 22.5 days and 10.5 days
- MST (Mus musculus [31]): 18 days
- MST (Mus musculus [32]): 11.7 days
- BWC (Mus musculus [33]): -2.7 g
- ILS (Mus musculus [34]): 31%
- MST (Mus musculus [35]): 13.8 days
- MST (Mus musculus [36]): 12.5 days
- MST (Mus musculus [37]): 14.8 days
- BWC (Mus musculus [38]): -0.6 g
- BWC (Mus musculus [39]): -1.1 g
- BWC (Mus musculus [40]): -0.9 g
- BWC (Mus musculus [41]): 0.1 g
- BWC (Mus musculus [42]): -0.9 g
- BWC (Mus musculus [43]): -0.2 g

Substance: [Bis(aminomethyl)dimethylsilane]tetrachloroplatinum(IV)
- Log LC50 (Tumor Cell line [3]): > -4.02

Substance: [Bis(aminomethyl)ethylmethylsilane]tetrachloroplatinum(IV)
- Log LC50 (Tumor Cell line [3]): > -4.02
